Measured values: ChEMBL document CHEMBL4138069, “Design, synthesis, molecular-docking and antimycobacterial evaluation of some novel 1,2,3-triazolyl xanthenones” (Medchemcomm, 2017)
In brackets after ≈: the same amount, converted by molar mass.

Columns and labels:
[1] = test system: Mycobacterium tuberculosis; experiment: Antimycobacterial activity against Mycobacterium tuberculosis H37Rv ATCC 27294 assessed as inhibition of bacterial growth incubated for 28 days; type: functional; details: H37Rv ATCC 27294, 672 h
Summary of the method: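 Agar dilution in Middlebrook 7H11 with OADC, two-fold dilutions at final 50 to 0.78 μg mL–1. Inoculum from fresh 7H11 slants, adjusted to 1 mg mL–1 wet weight in 0.05% Tween 80 saline, diluted 10–2 to about 10^7 cfu mL–1; 5 μL spotted per tube. Incubated at 37 °C. MIC = lowest concentration giving complete growth inhibition, read at 28 days, in triplicate.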

Klebsiella aerogenes = experiment: Antibacterial activity against Enterobacter aerogenes MTCC 111 by agar dilution method; type: functional
Summary of the method: (§1)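 Minimum inhibitory concentration measured by agar dilution against three Gram-positive and three Gram-negative MTCC strains; read out as MIC.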

Aspergillus niger = experiment: Antifungal activity against Aspergillus niger MTCC 282; type: functional
Summary of the method: (§2)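 Antifungal read-out was MIC in μg mL–1, with fluconazole as the reference drug.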

[2] = Lipophilicity, log P of the compound; type: physicochemical; details: octanol/water
Summary of the method: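 Value is a calculated log P (clog P), computed rather than measured experimentally.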

Staphylococcus aureus = experiment: Antibacterial activity against Staphylococcus aureus MTCC 96 by agar dilution method; type: functional; summary of the method: as §1
Escherichia coli = experiment: Antibacterial activity against Escherichia coli MTCC 1652 by agar dilution method; type: functional; summary of the method: as §1
Pseudomonas aeruginosa = experiment: Antibacterial activity against Pseudomonas aeruginosa MTCC 741 by agar dilution method; type: functional; summary of the method: as §1
Bacillus subtilis = experiment: Antibacterial activity against Bacillus subtilis MTCC 121 by agar dilution method; type: functional; summary of the method: as §1
Candida albicans = experiment: Antifungal activity against Candida albicans MTCC 9062; type: functional; summary of the method: as §2
Bacillus cereus = experiment: Antibacterial activity against Bacillus cereus MTCC 430 by agar dilution method; type: functional; summary of the method: as §1
[3] = Cytotoxicity in HEK cells assessed as inhibition of cell growth at 50 ug/ml incubated for 72 hrs by MTT assay; type: cell-based; details: human, read-out: GI
Summary of the method: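 HEK cells were exposed to compound at 50 μg mL–1 for 72 h. Viability was taken from cellular conversion of MTT to formazan, using a non-radioactive cell proliferation kit.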

SMILES	MIC [1] [µg/mL]	MIC (Klebsiella aerogenes) [µg/mL]	MIC (Aspergillus niger) [µg/mL]	logP [2]	MIC (Staphylococcus aureus) [µg/mL]	MIC (Escherichia coli) [µg/mL]	MIC (Pseudomonas aeruginosa) [µg/mL]	MIC (Bacillus subtilis) [µg/mL]	MIC (Candida albicans) [µg/mL]	MIC (Bacillus cereus) [µg/mL]	inhibition at 72 h, 50 ug/ml [3] [%]
CO[C@H]1/C=C/O[C@@]2(C)Oc3c(C)c(O)c4c(O)c(c(/C=N/N5CCN(C)CC5)c(O)c4c3C2=O)NC(=O)/C(C)=C\C=C\[C@H](C)[C@H](O)[C@@H](C)[C@@H](O)[C@@H](C)[C@H](OC(C)=O)[C@@H]1C [RIFAMPIN]	0.24 (≈ 0.292 µM)										
COc1ccc(-n2cc(C=O)nn2)cc1	12.5 (≈ 61.5 µM)										
CC1(C)CC(=O)C2=C(C1)Oc1ccc3ccccc3c1C2c1cn(-c2ccccc2Cl)nn1 (configuration not stated)	25 (≈ 54.8 µM)	12.5 (≈ 27.4 µM)	3.12 (≈ 6.84 µM)	5.21	3.12 (≈ 6.84 µM)	3.12 (≈ 6.84 µM)	6.25 (≈ 13.7 µM)	6.25 (≈ 13.7 µM)	3.12 (≈ 6.84 µM)	3.12 (≈ 6.84 µM)	
COc1ccccc1-n1cc(C2C3=C(CCCC3=O)Oc3ccc4ccccc4c32)nn1 (configuration not stated)	25 (≈ 59 µM)	6.25 (≈ 14.8 µM)	12.5 (≈ 29.5 µM)	3.73	6.25 (≈ 14.8 µM)	12.5 (≈ 29.5 µM)	6.25 (≈ 14.8 µM)	12.5 (≈ 29.5 µM)	6.25 (≈ 14.8 µM)	25 (≈ 59 µM)	
O=Cc1cn(-c2ccccc2)nn1	25 (≈ 144 µM)										
O=Cc1cn(-c2ccccc2Cl)nn1	25 (≈ 120 µM)										
O=Cc1cn(-c2cccc(C(F)(F)F)c2)nn1	> 25										
O=C1CCCC2=C1C(c1cn(-c3cccc(C(F)(F)F)c3)nn1)c1c(ccc3ccccc13)O2 (configuration not stated)	> 25	12.5 (≈ 27.1 µM)	50 (≈ 108 µM)	4.77	6.25 (≈ 13.5 µM)	12.5 (≈ 27.1 µM)	6.5 (≈ 14.1 µM)	12.5 (≈ 27.1 µM)	50 (≈ 108 µM)	25 (≈ 54.2 µM)	
COc1ccccc1-n1cc(C=O)nn1	> 25										
O=C(O)c1cn(C2CC2)c2cc(N3CCNCC3)c(F)cc2c1=O [CIPROFLOXACIN]		≤ 6.25			≤ 6.25	≤ 6.25	≤ 6.25	≤ 6.25		≤ 6.25	
NC(=O)c1cnccn1 [PYRAZINAMIDE]	50.8 (≈ 412 µM)										
OC(Cn1cncn1)(Cn1cncn1)c1ccc(F)cc1F [FLUCONAZOLE]			≤ 3.12						≤ 3.12		
O=C1CCCC2=C1C(c1cn(-c3ccccc3)nn1)c1c(ccc3ccccc13)O2 (configuration not stated)	12.5 (≈ 31.8 µM)	3.12 (≈ 7.93 µM)	3.12 (≈ 7.93 µM)	3.85	3.12 (≈ 7.93 µM)	3.12 (≈ 7.93 µM)	3.12 (≈ 7.93 µM)	3.12 (≈ 7.93 µM)	3.12 (≈ 7.93 µM)	3.12 (≈ 7.93 µM)	
COc1ccccc1-n1cc(C2C3=C(CC(C)(C)CC3=O)Oc3ccc4ccccc4c32)nn1 (configuration not stated)	12.5 (≈ 27.7 µM)	> 100	> 100	4.53	> 100	25 (≈ 55.4 µM)	> 100	> 100	25 (≈ 55.4 µM)	50 (≈ 111 µM)	
NNC(=O)c1ccncc1 [ISONIAZID]	0.72 (≈ 5.25 µM)										
CC1(C)CC(=O)C2=C(C1)Oc1ccc3ccccc3c1C2c1cn(-c2cccc(C(F)(F)F)c2)nn1 (configuration not stated)	> 25	25 (≈ 51.1 µM)	12.5 (≈ 25.5 µM)	5.57	25 (≈ 51.1 µM)	100 (≈ 204 µM)	25 (≈ 51.1 µM)	50 (≈ 102 µM)	100 (≈ 204 µM)	12.5 (≈ 25.5 µM)	
CC1(C)CC(=O)C2=C(C1)Oc1ccc3ccccc3c1C2c1cn(-c2ccc([N+](=O)[O-])cc2)nn1 (configuration not stated)	> 25	3.12 (≈ 6.69 µM)	6.25 (≈ 13.4 µM)		12.5 (≈ 26.8 µM)	3.12 (≈ 6.69 µM)	12.5 (≈ 26.8 µM)	6.25 (≈ 13.4 µM)	3.12 (≈ 6.69 µM)	6.25 (≈ 13.4 µM)	
COc1ccc(-n2cc(C3C4=C(CCCC4=O)Oc4ccc5ccccc5c43)nn2)cc1 (configuration not stated)	6.25 (≈ 14.8 µM)	6.25 (≈ 14.8 µM)	3.12 (≈ 7.37 µM)	3.73	3.12 (≈ 7.37 µM)	3.12 (≈ 7.37 µM)	6.25 (≈ 14.8 µM)	12.5 (≈ 29.5 µM)	3.12 (≈ 7.37 µM)	3.12 (≈ 7.37 µM)	22.2
O=C1CCCC2=C1C(c1cn(-c3ccc(Cl)cc3)nn1)c1c(ccc3ccccc13)O2 (configuration not stated)	3.12 (≈ 7.3 µM)	12.5 (≈ 29.2 µM)	> 100	4.41	12.5 (≈ 29.2 µM)	12.5 (≈ 29.2 µM)	25 (≈ 58.4 µM)	50 (≈ 117 µM)	> 100	12.5 (≈ 29.2 µM)	18.1
O=C1CCCC2=C1C(c1cn(-c3ccc(O)cc3)nn1)c1c(ccc3ccccc13)O2 (configuration not stated)	> 25	> 100	> 100	3.46	> 100	> 100	> 100	> 100	> 100	> 100	
O=C1CCCC2=C1C(c1cn(-c3ccccc3Cl)nn1)c1c(ccc3ccccc13)O2 (configuration not stated)	25 (≈ 58.4 µM)	50 (≈ 117 µM)	12.5 (≈ 29.2 µM)	4.41	> 100	12.5 (≈ 29.2 µM)	50 (≈ 117 µM)	> 100	> 100	> 100	
CC1(C)CC(=O)C2=C(C1)Oc1ccc3ccccc3c1C2c1cn(-c2ccccc2)nn1 (configuration not stated)	12.5 (≈ 29.7 µM)	6.25 (≈ 14.8 µM)	6.25 (≈ 14.8 µM)	4.65	6.25 (≈ 14.8 µM)	12.5 (≈ 29.7 µM)	25 (≈ 59.3 µM)	25 (≈ 59.3 µM)	25 (≈ 59.3 µM)	12.5 (≈ 29.7 µM)	
CC[C@@H](CO)NCCN[C@@H](CC)CO [ETHAMBUTOL]	7.64 (≈ 37.4 µM)										
O=Cc1cn(-c2ccc(O)cc2)nn1	> 25										
CC1(C)CC(=O)C2=C(C1)Oc1ccc3ccccc3c1C2c1cn(-c2ccc(O)cc2)nn1 (configuration not stated)	> 25	6.25 (≈ 14.3 µM)	12.5 (≈ 28.6 µM)	4.26	6.25 (≈ 14.3 µM)	3.12 (≈ 7.13 µM)	6.25 (≈ 14.3 µM)	6.25 (≈ 14.3 µM)	3.12 (≈ 7.13 µM)	12.5 (≈ 28.6 µM)	
O=C1CCCC2=C1C(c1cn(-c3ccc([N+](=O)[O-])cc3)nn1)c1c(ccc3ccccc13)O2 (configuration not stated)	> 25	> 100	> 100		> 100	50 (≈ 114 µM)	50 (≈ 114 µM)	> 100	> 100	> 100	
O=Cc1cn(-c2ccc([N+](=O)[O-])cc2)nn1	> 25										
COc1ccc(-n2cc(C3C4=C(CC(C)(C)CC4=O)Oc4ccc5ccccc5c43)nn2)cc1 (configuration not stated)	6.25 (≈ 13.8 µM)	6.25 (≈ 13.8 µM)	3.12 (≈ 6.91 µM)	4.53	6.25 (≈ 13.8 µM)	12.5 (≈ 27.7 µM)	6.25 (≈ 13.8 µM)	6.25 (≈ 13.8 µM)	6.25 (≈ 13.8 µM)	3.12 (≈ 6.91 µM)	21.2
CC1(C)CC(=O)C2=C(C1)Oc1ccc3ccccc3c1C2c1cn(-c2ccc(Cl)cc2)nn1 (configuration not stated)	3.12 (≈ 6.85 µM)	12.5 (≈ 27.4 µM)	12.5 (≈ 27.4 µM)	5.21	12.5 (≈ 27.4 µM)	12.5 (≈ 27.4 µM)	12.5 (≈ 27.4 µM)	12.5 (≈ 27.4 µM)	12.5 (≈ 27.4 µM)	12.5 (≈ 27.4 µM)	18.1
O=Cc1cn(-c2ccc(Cl)cc2)nn1	6.25 (≈ 30.1 µM)										
